# In the library only some 1.1% were active in any assay of this set; here they are far more common.
# m-calpain inh = inhibitors of pig calpain II, primary screen, biochemical, fluorogenic peptide substrate, 1536-well. purified calpain II, 30 min. inhibition, % at 16 µM. hit rate 0.37% among 220,000. AID 1236, 2008;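 active means inhibition above about 50%, limit read from the data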
# PMI activator = activators of human PMI, primary screen, biochemical, fluorescence intensity, near-Km mannose 6-phosphate; Mannose-6-phosphate isomerase (Homo sapiens), P34949; purified human PMI, coupled resazurin fluorescence, 20 min; active compounds read high; 1 = vehicle control, 0 substrate-free wells; activation factor at 20 µM; hit rate 0.005% among 190,000;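 active means activation factor of 2 or more at 20 µM, relative to plate controls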
# Target sequence (P34949 whole entry, looked up): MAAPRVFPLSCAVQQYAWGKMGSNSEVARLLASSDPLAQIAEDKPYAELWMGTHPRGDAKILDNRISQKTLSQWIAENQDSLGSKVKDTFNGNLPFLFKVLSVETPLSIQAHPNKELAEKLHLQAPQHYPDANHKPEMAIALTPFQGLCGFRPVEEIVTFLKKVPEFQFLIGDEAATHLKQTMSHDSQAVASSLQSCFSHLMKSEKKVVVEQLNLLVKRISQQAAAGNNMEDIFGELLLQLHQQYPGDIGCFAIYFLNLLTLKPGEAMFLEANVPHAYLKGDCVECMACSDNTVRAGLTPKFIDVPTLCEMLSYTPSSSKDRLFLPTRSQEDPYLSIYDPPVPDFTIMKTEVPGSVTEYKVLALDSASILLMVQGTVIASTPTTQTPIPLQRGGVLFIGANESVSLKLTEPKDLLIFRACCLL
# HMGR II inh = inhibitors of E. faecalis class II HMGR, primary screen, biochemical, Enterococcus faecalis | HMG-CoA reductase (Enterococcus faecalis, mvaE) | purified E. faecalis HMGR, NADPH absorbance 340 nm kinetic | inhibition, % at 10 µM | hit rate 0.41% among 190,000 | AID 1066, 2008;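 active means inhibition above a set limit, the median over all tested compounds plus 3 SD, cut at about 9.5% in these data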;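 further: enzyme runs in reverse so mevalonate oxidation gives rising NADPH absorbance; 0% = complete reaction with DMSO and 100% = background rate lacking mevalonate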
# PMI act satM6P = human PMI activators, high substrate, primary screen, biochemical, fluorescence intensity, near-saturating mannose 6-phosphate | hit rate 0.34% among 190,000 | activation factor at 20 µM | coupled PMI enzyme assay, resazurin fluorescence, 20 min; active compounds read high; 1 = untreated enzyme, 0 = substrate-free blank | Mannose-6-phosphate isomerase (Homo sapiens), P34949 | AID 1216, 2008;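 active means activation factor of 2 or more at 20 µM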
#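 Test system: human phosphomannose isomerase with PGI, G6PDH, diaphorase coupling enzymes; amount: 15 ng/mL PMI; incubation: enzyme reaction with compound 20 min at room temperature; technique: resorufin fluorescence (Ex 544/Em 590 nm) from resazurin via diaphorase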
# Rad51 HR inh = human RAD51 strand exchange inhibitors, primary screen, biochemical, fluorescence. hRad51 DNA strand exchange, fluorescence dequenching. hit rate 0.085% among 200,000. inhibition, % at 10 µM. DNA repair protein RAD51 homolog 1 (Homo sapiens), Q06609. AID 1385, 2008;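 active means inhibition above 40% at the single screening dose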;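 further: 0% = DMSO control wells and 100% = blanks with heterologous ssDNA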
#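 material = hRad51 filaments on single-stranded DNA | timing = filaments 15 min 37 °C, then compound 30 min | signal = FRET fluorescence dequenching, excitation 485 nm, emission 520 nm | benchmarks = control wells and blank wells on each plate | evaluation = percent inhibition relative to plate controls and blanks | compound = 10 µM final, single point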
# * hit, by the source's call; i = inactive; / = no result shown.
SMILES,m-calpain inh,PMI activator,HMGR II inh,PMI act satM6P,Rad51 HR inh
CCCCNC(=O)Cn1cnc2sc(C)c(S(=O)(=O)N3CCN(c4ncccn4)CC3)c2c1=O,-3,1,2,1,2
Cc1cccc(C)c1Nc1nnc(SCc2nc3ccccc3c(=O)[nH]2)s1,16,1.2,-2,1.1,/
COc1ccc(S(=O)(=O)N(C)c2ccc(C(=O)N3CCCC3)cc2)cc1,-3,0.9,9.7*,0.9,13
NC(=O)C1CCN(CC(=O)N2N=CCC2c2ccccc2)CC1 (stereo not given),-1,0.9,2,0.9,-5
COc1ccc2c(c1)c(=O)c(C(=O)c1ccccc1)cn2Cc1ccc(C)cc1,-2,0.9,14*,0.9,-3
COc1ccc(O[C@H]2C=C[C@@H](c3ccccc3)O[C@@H]2COC(=O)CC/C(C)=N/O[C@@H](C)c2cn([C@H](CO)Cc3ccccc3)nn2)cc1,27,0.9,-2,0.8,-4
O=C(O[C@@H]1OC2COC(=O)c3cc(O)c(O)c(O)c3-c3c(cc(O)c(O)c3O)C(=O)O[C@@H]([C@H]1O)[C@@H]2O)c1cc(O)c(O)c(O)c1,28,0.5,/,0.8,5
COCCNC(=O)c1sc2ncn(CC(=O)Nc3ccc(C)c(Cl)c3)c(=O)c2c1C,-1,1,2,0.9,27
O=C(CSc1ncn(-c2ccccc2)n1)c1cccs1,7,0.8,2,0.9,68*
Cc1cccn2cc(-c3ccc(S(=O)(=O)N4CCCCC4)cc3)nc12,i,/,10*,/,4
Cc1ccc(/C=C/C(=O)NCC2COc3ccccc3O2)o1 (stereo not given),-65,1.2,-2,1.1,-9
CCOC(=O)C(NS(=O)(=O)c1ccccc1)(C(F)(F)F)P(=O)(OCC(C)C)OCC(C)C (stereo not given),27,1.8,-3,2*,3
CCCCN1CNC(=S)N(c2ccc(C(=O)OCC)cc2)C1,-6,1,-2,1.2,6
CCOC(=O)C1CCCN(Cc2nc(CC3CC3)no2)C1 (stereo not given),16,/,/,/,-9
CC(=O)C(Cc1ccc(Cl)nc1)(Cc1ccc(Cl)nc1)C(C)=O,-3,1.1,10.0*,1.1,-3
O=C(N/N=C/c1ccc(Cl)c([N+](=O)[O-])c1)C1CC1,54*,1,-10,0.9,1
CN(C)C(CNC(C(=O)Nc1ccc([N+](=O)[O-])cc1Br)c1ccccc1)c1ccccc1 (stereo not given),53*,1.1,-2,1.1,-4
COCCn1c(C)cc(C(=O)COC(=O)CNC(=O)c2ccccc2)c1C,59*,0.9,-9,1.1,-14
O=C(NCCCO)c1ccc(CSc2nc3ccccc3[nH]2)cc1,9,0.9,13*,1,/
O=C(Cc1ccc(Cl)cc1)Nc1ncc([N+](=O)[O-])s1,77*,1,-8,1,13
CCOc1ccc(OCc2ccc(C(=O)N3CCCC(C)C3)cc2)cc1 (stereo not given),71*,0.9,1,0.9,27
O=C(Cc1ccc(Br)cc1)Nc1ncc([N+](=O)[O-])s1,8,/,/,/,-2
Cc1csc(SC(C)c2nc3scc(-c4ccccc4)c3c(=O)[nH]2)n1 (stereo not given),-2,/,/,/,40*
COCCn1c(=N)c(C(=O)NCc2ccco2)cc2c(=O)n3cc(C)ccc3nc21,-370,/,17*,/,-6
Cc1ccccc1C1NC(=S)NC2=C1C(=O)CCC2 (stereo not given),-6,1,1,1,-40
SMILES,m-calpain inh,PMI activator,HMGR II inh,PMI act satM6P,Rad51 HR inh
Cn1c(NC(=O)c2ccccc2F)cc(=O)n(C)c1=O,-17,1.1,-3,1.1,0
Cc1noc(C)c1CSCc1ccc(Cl)cc1,3,0.9,0,1,28
CC(=NCCc1c(C)[nH]c2ccc(OCc3ccccc3)cc12)C1=C(O)CC(c2ccccc2)CC1=O (stereo not given),-30,0.9,13*,0.9,5
CCOC(=O)C(=NC1CCS(=O)(=O)C1)NNc1ccccc1Cl (stereo not given),13,/,/,/,5
COCCCNC(=O)c1cccn2c(=O)c3cc4ccccc4cc3nc12,-99,1.5,-4,1.9,6
O=C(NCc1ccco1)c1cccn2c(=O)c3cc4ccccc4cc3nc12,-297,2*,-2,2.4*,/
Cn1c(CN2CCCC(C(=O)c3ccc4c(c3)OCO4)C2)nc2ccccc21 (stereo not given),-11,0.9,0,0.9,22
O=C(c1ccc2c(c1)OCO2)C1CCCN(Cc2ccc3nsnc3c2)C1 (stereo not given),13,0.9,11*,0.9,1
Cc1nnc(SC(C)C#N)n1-c1ccccc1 (stereo not given),-21,1,12*,1,-1
O=C(Oc1ccc(Cl)c2cccnc12)C12CC3CC(CC(C3)C1)C2,56*,0.7,1,0.7,-5
Cc1ccc(S(=O)(=O)c2ccc(C)cc2)cc1,-11,1,2,1,0
Cc1ccccc1Nc1nnc(SCc2nc3ccccc3c(=O)[nH]2)s1,5,1.1,14*,1.1,-4
COc1ccc(S(=O)(=O)N(C)c2ccc(C(=O)N3CCC(C(N)=O)CC3)cc2)cc1,-14,1,-5,1,-1
Cc1ccc(-n2c(C)cc(/C=N/NC(=O)c3ccncc3)c2C)c(C)c1,37,1.1,2,1,2
CC(C)NCC(O)(c1ccc(Cl)cc1)c1ccc(Cl)cc1,-2,1,13*,1,9
CCn1c(/C(C#N)=N/O)nc2ccccc21,1,0.9,0,0.9,/
CCOc1ccc(C(CC(=O)O)NC(=O)c2cccs2)cc1OC (stereo not given),-37,1,-5,1.1,-5
CC(C)(C)C(=O)Nc1nc(=S)ss1,-5,0.8,-1,1,3
CN(C)C(CNC(=O)CCOc1ccccc1)c1ccco1 (stereo not given),-45,0.9,21*,0.7,-11
Clc1ccccc1-c1nnc2sc(-c3cccs3)nn12,52*,0.8,-9,0.8,4
O=C(Nc1ccc(Cl)cc1)NC1CCCC1Cc1ccco1 (stereo not given),40,0.9,-1,0.9,-3
COC(=O)c1cccn(CC(=O)c2ccc(Cl)cc2)c1=O,-12,1,5,1,5
Cn1c(/C(C#N)=N/O)nc2ccccc21,-15,1,11*,1.1,-3
CCC(=O)NNc1ccc(Br)cc1,13,2*,-4,2.8*,-2
Cc1ccc2cc3c(N)c(C(=O)N4CCOCC4)sc3nc2c1,-15,1.2,3,1.2,/
COc1ccc(/C=C/C(=O)NCC2COc3ccccc3O2)cc1OC (stereo not given),-68,1,9.5*,1,-5
Cc1ccc(S(=O)(=O)CCCS(=O)(=O)c2ccc(C)cc2)cc1,8,0.9,11*,0.9,-3

# Compound activity deposited in PubChem BioAssay by several laboratories.
